# Results taken from ChEMBL document CHEMBL3259694, “Design and synthesis of molecular probes for the determination of the target of the anthelmintic drug praziquantel” (Bioorg Med Chem Lett, 2014).
# The source made the active and inactive calls. No cut-off for these calls is given here.
# Key:
# [1] = Solubility in 1% DMSO at >300 uM; format: physicochemical
# [2] = test system: Schistosoma mansoni; assay: Anthelmintic activity against sexually mature Schistosoma mansoni PR-1 adult worm assessed as parasite death incubated for overnight measured after 7 days drug wash-out period by stereomicroscopic analysis; format: functional, organism-based; conditions: PR-1, 168 h
# Summary of the method: (§1)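 Adult male worms exposed in vitro overnight to a range of concentrations, then washed and kept 7 days in drug-free medium. Motility, contraction and survival were scored at day 7. EC50 was taken from dose-response curves of percent worms alive at day 7 against log concentration, as mean and SEM of three replicates, with 95% confidence intervals.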
# [3] = test system: Schistosoma mansoni; assay: Anthelmintic activity against sexually mature Schistosoma mansoni PR-1 adult worm assessed immediate worm contraction by stereomicroscopic analysis; format: functional, organism-based
# Summary of the method: (§2)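 Adult male worms were watched for contraction, shortening or paralysis at once on addition of the compound. Worms were then kept overnight in its presence before washout.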
# [4] = test system: Schistosoma mansoni; assay: Anthelmintic activity against sexually mature Schistosoma mansoni PR-1 adult worm assessed as loosely curled worm with little movement at >100 uM incubated for overnight measured after 7 days drug wash-out period by stereomicroscopic analysis; format: functional, organism-based; summary of the method: as §1
# [5] = test system: Schistosoma mansoni; assay: Anthelmintic activity against sexually mature Schistosoma mansoni PR-1 adult worm assessed immediate worm shortening by stereomicroscopic analysis; format: functional, organism-based; summary of the method: as §2
# [6] = Solubility in 1% DMSO at 300 uM; format: physicochemical
# [7] = test system: Schistosoma mansoni; assay: Anthelmintic activity against sexually mature Schistosoma mansoni PR-1 adult worm assessed as worm contractility without movement at >40 uM incubated for overnight measured after 7 days drug wash-out period by stereomicroscopic analysis; format: functional, organism-based; summary of the method: as §1
# [8] = test system: Schistosoma mansoni; assay: Anthelmintic activity against sexually mature Schistosoma mansoni PR-1 adult worm assessed immediate worm paralysis by stereomicroscopic analysis; format: functional, organism-based; summary of the method: as §2
# [9] = test system: Schistosoma mansoni; assay: Anthelmintic activity against sexually mature Schistosoma mansoni PR-1 adult worm assessed as parasite death by measuring worm contractility at 1 uM incubated for overnight measured after 7 days drug wash-out period by stereomicroscopic analysis; format: functional, organism-based; summary of the method: as §1
# [10] = test system: Schistosoma mansoni; assay: Anthelmintic activity against sexually mature Schistosoma mansoni PR-1 adult worm assessed as parasite death by measuring worm contractility at 0.3 uM incubated for overnight measured after 7 days drug wash-out period by stereomicroscopic analysis; format: functional, organism-based; summary of the method: as §1
# [11] = test system: Schistosoma mansoni; assay: Anthelmintic activity against sexually mature Schistosoma mansoni PR-1 adult worm assessed as worm contractility and little movement at >60 uM incubated for overnight measured after 7 days drug wash-out period by stereomicroscopic analysis; format: functional, organism-based; summary of the method: as §1
structure (smiles),measurement,setting,value
C#CCN(Cc1ccc(C(=O)N2CC(=O)N3CCc4ccccc4[C@@H]3C2)cc1)C(=O)CCCCCNC(=O)CCC1(C)N=N1,solubility,[1],soluble
same,EC50,[2],> 300 µM
C#CCN(C(=O)c1ccc(C2(C(F)(F)F)N=N2)cc1)c1ccc(C(=O)N2CC(=O)N3CCc4ccccc4[C@@H]3C2)cc1,Activity,[3],inactive
same,Activity,[4],Active
same,Activity,[5],inactive
same,EC50,[2],132 µM
same,solubility,[6],soluble
Cc1cc(C)n2c1C=C1C=CC(CCC(=O)N3CC(=O)N4CCc5ccccc5[C@@H]4C3)=[N+]1[B-]2(F)F,Activity,[3],inactive
same,Activity,[7],Active
same,EC50,[2],53.3 µM
same,Activity,[8],inactive
O=C(C1CCCCC1)N1CC(=O)N2CCc3ccccc3C2C1 (racemic) [PRAZIQUANTEL],EC50,[2],2.5 µM
same,Activity,[9],Active
"O=C(C1CCCCC1)N1CC(=O)N2CCc3ccccc3[C@@H]2C1 [PRAZIQUANTEL, (R)-]",Activity,[10],Active
same,EC50,[2],0.5 µM
O=C(C1CCCCC1)N1CC(=O)N2CCc3ccccc3[C@H]2C1,Activity,[11],Active
same,EC50,[2],78.1 µM
